Data reported in ChEMBL document CHEMBL1140728, “Synthesis and biological activity of human neuropeptide S analogues modified in position 2” (J Med Chem, 2008).
Non-standard residues stand in square brackets, D forms with d. Residues, ends and D or L forms follow the SMILES beside them. Phe(4-CF3) = N[C@@H](Cc1ccc(C(F)(F)F)cc1)C(=O)O; Bip = N[C@@H](Cc1ccc(-c2ccccc2)cc1)C(=O)O; Phe(4-CN) = N#Cc1ccc(C[C@H](N)C(=O)O)cc1; Phe(4-F) = N[C@@H](Cc1ccc(F)cc1)C(=O)O; Phe(4-I) = N[C@@H](Cc1ccc(I)cc1)C(=O)O; Phe(4-Me) = Cc1ccc(C[C@H](N)C(=O)O)cc1; 2Nal = N[C@@H](Cc1ccc2ccccc2c1)C(=O)O; hPhe = N[C@@H](CCc1ccccc1)C(=O)O; Tic = O=C(O)[C@@H]1Cc2ccccc2CN1; Cha = N[C@@H](CC1CCCCC1)C(=O)O; Nphe = O=C(O)CNCc1ccccc1

Tests used:
[1] = target: T1, Neuropeptide S receptor (Mus musculus) (UniProt Q8BZP8); assay: Agonist activity at mouse recombinant NPS receptor expressed in HEK293 cells assessed as intracellular calcium mobilization relative to baseline; type: functional, cell-based
T1 sequence (whole entry): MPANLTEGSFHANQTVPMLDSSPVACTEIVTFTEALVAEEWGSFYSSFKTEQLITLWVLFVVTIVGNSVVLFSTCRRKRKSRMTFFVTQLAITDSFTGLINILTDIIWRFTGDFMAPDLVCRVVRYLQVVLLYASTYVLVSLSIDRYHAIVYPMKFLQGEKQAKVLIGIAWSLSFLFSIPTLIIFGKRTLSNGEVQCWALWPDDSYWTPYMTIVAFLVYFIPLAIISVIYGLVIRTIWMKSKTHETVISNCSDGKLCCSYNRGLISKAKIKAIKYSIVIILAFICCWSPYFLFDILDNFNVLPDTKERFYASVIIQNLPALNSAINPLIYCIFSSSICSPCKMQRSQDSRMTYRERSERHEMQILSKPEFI
Procedure, shortened: (§1)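 HEK293 cells stably expressing mouse NPSR, kept in DMEM with 10% FBS, 2 mM L-glutamine and hygromycin (100 mg/L), were seeded at 50 000 cells/well. Next day they were loaded with Fluo-4 AM (3 µmol), probenecid (2.5 mmol) and 0.01% pluronic acid for 30 min at 37 °C. Agonist dilutions in HBSS/HEPES with 0.02% BSA were added, and FlexStation II fluorescence was read at 22 °C.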

Neuropeptide S receptor = target: T2, Neuropeptide S receptor (Mus musculus, UniProt Q8BZP8); assay: Agonist activity at mouse recombinant NPS receptor expressed in HEK293 cells assessed as intracellular calcium mobilization; type: functional, cell-based; procedure, shortened: as §1
T2 sequence (Q8BZP8 whole entry): T1 sequence (whole entry)

Row | Compound | Emax [1] [%] | EC50 (Neuropeptide S receptor) [nM]
1 | CSCC[C@H](NC(=O)CNC(=O)[C@@H](NC(=O)CNC(=O)[C@@H](NC(=O)CNC(=O)[C@H](CC(N)=O)NC(=O)[C@H](CCCNC(=N)N)NC(=O)[C@H](Cc1ccc(C#N)cc1)NC(=O)[C@@H](N)CO)C(C)C)[C@@H](C)O)C(=O)N[C@@H](CCCCN)C(=O)N[C@@H](CCCCN)C(=O)N[C@H](C(=O)N[C@@H](CO)C(=O)N[C@@H](Cc1ccccc1)C(=O)N[C@@H](CCC(N)=O)C(=O)N[C@@H](CCCNC(=N)N)C(=O)N[C@@H](C)C(=O)N[C@@H](CCCCN)C(=O)N[C@@H](CO)C(=O)O)[C@@H](C)O (H-S[Phe(4-CN)]RNGVGTGMKKTSFQRAKS-OH) | 296 | 3.31
2 | CSCC[C@H](NC(=O)CNC(=O)[C@@H](NC(=O)CNC(=O)[C@@H](NC(=O)CNC(=O)[C@H](CC(N)=O)NC(=O)[C@H](CCCNC(=N)N)NC(=O)[C@H](CCc1ccccc1)NC(=O)[C@@H](N)CO)C(C)C)[C@@H](C)O)C(=O)N[C@@H](CCCCN)C(=O)N[C@@H](CCCCN)C(=O)N[C@H](C(=O)N[C@@H](CO)C(=O)N[C@@H](Cc1ccccc1)C(=O)N[C@@H](CCC(N)=O)C(=O)N[C@@H](CCCNC(=N)N)C(=O)N[C@@H](C)C(=O)N[C@@H](CCCCN)C(=O)N[C@@H](CO)C(=O)O)[C@@H](C)O (H-S[hPhe]RNGVGTGMKKTSFQRAKS-OH) | 216 | 4.17
3 | H-SHRNGVGTGMKKTSFQRAKS-OH | 288 | 132
4 | CSCC[C@H](NC(=O)CNC(=O)[C@@H](NC(=O)CNC(=O)[C@@H](NC(=O)CNC(=O)[C@H](CC(N)=O)NC(=O)[C@H](CCCNC(=N)N)NC(=O)[C@H](CC1CCCCC1)NC(=O)[C@@H](N)CO)C(C)C)[C@@H](C)O)C(=O)N[C@@H](CCCCN)C(=O)N[C@@H](CCCCN)C(=O)N[C@H](C(=O)N[C@@H](CO)C(=O)N[C@@H](Cc1ccccc1)C(=O)N[C@@H](CCC(N)=O)C(=O)N[C@@H](CCCNC(=N)N)C(=O)N[C@@H](C)C(=O)N[C@@H](CCCCN)C(=O)N[C@@H](CO)C(=O)O)[C@@H](C)O (H-S[Cha]RNGVGTGMKKTSFQRAKS-OH) | 221 | 1.35
5 | CSCC[C@H](NC(=O)CNC(=O)[C@@H](NC(=O)CNC(=O)[C@@H](NC(=O)CNC(=O)[C@H](CC(N)=O)NC(=O)[C@H](CCCNC(=N)N)NC(=O)[C@H](Cc1ccc2ccccc2c1)NC(=O)[C@@H](N)CO)C(C)C)[C@@H](C)O)C(=O)N[C@@H](CCCCN)C(=O)N[C@@H](CCCCN)C(=O)N[C@H](C(=O)N[C@@H](CO)C(=O)N[C@@H](Cc1ccccc1)C(=O)N[C@@H](CCC(N)=O)C(=O)N[C@@H](CCCNC(=N)N)C(=O)N[C@@H](C)C(=O)N[C@@H](CCCCN)C(=O)N[C@@H](CO)C(=O)O)[C@@H](C)O [[2Nal2]hNPS] (H-S[2Nal]RNGVGTGMKKTSFQRAKS-OH) | 213 | 2.19
6 | CSCC[C@H](NC(=O)CNC(=O)[C@@H](NC(=O)CNC(=O)[C@@H](NC(=O)CNC(=O)[C@H](CC(N)=O)NC(=O)[C@H](CCCNC(=N)N)NC(=O)CN(Cc1ccccc1)C(=O)[C@@H](N)CO)C(C)C)[C@@H](C)O)C(=O)N[C@@H](CCCCN)C(=O)N[C@@H](CCCCN)C(=O)N[C@H](C(=O)N[C@@H](CO)C(=O)N[C@@H](Cc1ccccc1)C(=O)N[C@@H](CCC(N)=O)C(=O)N[C@@H](CCCNC(=N)N)C(=O)N[C@@H](C)C(=O)N[C@@H](CCCCN)C(=O)N[C@@H](CO)C(=O)O)[C@@H](C)O (H-S[Nphe]RNGVGTGMKKTSFQRAKS-OH) | 246 | 15.5
7 | CSCC[C@H](NC(=O)CNC(=O)[C@@H](NC(=O)CNC(=O)[C@@H](NC(=O)CNC(=O)[C@H](CC(N)=O)NC(=O)[C@H](CCCNC(=N)N)NC(=O)[C@H](Cc1ccc(F)cc1)NC(=O)[C@@H](N)CO)C(C)C)[C@@H](C)O)C(=O)N[C@@H](CCCCN)C(=O)N[C@@H](CCCCN)C(=O)N[C@H](C(=O)N[C@@H](CO)C(=O)N[C@@H](Cc1ccccc1)C(=O)N[C@@H](CCC(N)=O)C(=O)N[C@@H](CCCNC(=N)N)C(=O)N[C@@H](C)C(=O)N[C@@H](CCCCN)C(=O)N[C@@H](CO)C(=O)O)[C@@H](C)O (H-S[Phe(4-F)]RNGVGTGMKKTSFQRAKS-OH) | 291 | 1.1
8 | CSCC[C@H](NC(=O)CNC(=O)[C@@H](NC(=O)CNC(=O)[C@@H](NC(=O)CNC(=O)[C@H](CC(N)=O)NC(=O)[C@H](CCCNC(=N)N)NC(=O)[C@@H]1Cc2ccccc2CN1C(=O)[C@@H](N)CO)C(C)C)[C@@H](C)O)C(=O)N[C@@H](CCCCN)C(=O)N[C@@H](CCCCN)C(=O)N[C@H](C(=O)N[C@@H](CO)C(=O)N[C@@H](Cc1ccccc1)C(=O)N[C@@H](CCC(N)=O)C(=O)N[C@@H](CCCNC(=N)N)C(=O)N[C@@H](C)C(=O)N[C@@H](CCCCN)C(=O)N[C@@H](CO)C(=O)O)[C@@H](C)O (H-S[Tic]RNGVGTGMKKTSFQRAKS-OH) | 244 | 8.13
9 | CSCC[C@H](NC(=O)CNC(=O)[C@@H](NC(=O)CNC(=O)[C@@H](NC(=O)CNC(=O)[C@H](CC(N)=O)NC(=O)[C@H](CCCNC(=N)N)NC(=O)[C@H](Cc1ccc(C)cc1)NC(=O)[C@@H](N)CO)C(C)C)[C@@H](C)O)C(=O)N[C@@H](CCCCN)C(=O)N[C@@H](CCCCN)C(=O)N[C@H](C(=O)N[C@@H](CO)C(=O)N[C@@H](Cc1ccccc1)C(=O)N[C@@H](CCC(N)=O)C(=O)N[C@@H](CCCNC(=N)N)C(=O)N[C@@H](C)C(=O)N[C@@H](CCCCN)C(=O)N[C@@H](CO)C(=O)O)[C@@H](C)O (H-S[Phe(4-Me)]RNGVGTGMKKTSFQRAKS-OH) | 317 | 0.676
10 | H-SFRNGVGTGMKKTSFQRAKS-OH [NEUROPEPTIDE S] | 270 | 1.1
11 | CSCC[C@H](NC(=O)CNC(=O)[C@@H](NC(=O)CNC(=O)[C@@H](NC(=O)CNC(=O)[C@H](CC(N)=O)NC(=O)[C@H](CCCNC(=N)N)NC(=O)[C@H](Cc1ccc(I)cc1)NC(=O)[C@@H](N)CO)C(C)C)[C@@H](C)O)C(=O)N[C@@H](CCCCN)C(=O)N[C@@H](CCCCN)C(=O)N[C@H](C(=O)N[C@@H](CO)C(=O)N[C@@H](Cc1ccccc1)C(=O)N[C@@H](CCC(N)=O)C(=O)N[C@@H](CCCNC(=N)N)C(=O)N[C@@H](C)C(=O)N[C@@H](CCCCN)C(=O)N[C@@H](CO)C(=O)O)[C@@H](C)O (H-S[Phe(4-I)]RNGVGTGMKKTSFQRAKS-OH) | 243 | 1.78
12 | H-SWRNGVGTGMKKTSFQRAKS-OH | 323 | 2.24
13 | CSCC[C@H](NC(=O)CNC(=O)[C@@H](NC(=O)CNC(=O)[C@@H](NC(=O)CNC(=O)[C@H](CC(N)=O)NC(=O)[C@H](CCCNC(=N)N)NC(=O)[C@H](Cc1ccc(-c2ccccc2)cc1)NC(=O)[C@@H](N)CO)C(C)C)[C@@H](C)O)C(=O)N[C@@H](CCCCN)C(=O)N[C@@H](CCCCN)C(=O)N[C@H](C(=O)N[C@@H](CO)C(=O)N[C@@H](Cc1ccccc1)C(=O)N[C@@H](CCC(N)=O)C(=O)N[C@@H](CCCNC(=N)N)C(=O)N[C@@H](C)C(=O)N[C@@H](CCCCN)C(=O)N[C@@H](CO)C(=O)O)[C@@H](C)O (H-S[Bip]RNGVGTGMKKTSFQRAKS-OH) | 170 | 20
14 | CSCC[C@H](NC(=O)CNC(=O)[C@@H](NC(=O)CNC(=O)[C@@H](NC(=O)CNC(=O)[C@H](CC(N)=O)NC(=O)[C@H](CCCNC(=N)N)NC(=O)[C@H](Cc1ccc(C(F)(F)F)cc1)NC(=O)[C@@H](N)CO)C(C)C)[C@@H](C)O)C(=O)N[C@@H](CCCCN)C(=O)N[C@@H](CCCCN)C(=O)N[C@H](C(=O)N[C@@H](CO)C(=O)N[C@@H](Cc1ccccc1)C(=O)N[C@@H](CCC(N)=O)C(=O)N[C@@H](CCCNC(=N)N)C(=O)N[C@@H](C)C(=O)N[C@@H](CCCCN)C(=O)N[C@@H](CO)C(=O)O)[C@@H](C)O (H-S[Phe(4-CF3)]RNGVGTGMKKTSFQRAKS-OH) | 286 | 2.57
